{
  "source": "ChEMBL document CHEMBL1140057",
  "about": "“Design, synthesis, and evaluation of novel organophosphorus inhibitors of bacterial ureases” (J Med Chem, 2008)",
  "key": {"[1]": {"assay": "Inhibition of Proteus vulgaris CCM 1956 urease by steady state kinetic study", "outline": "(§1)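 Assay at 30 °C in 3 mM phosphate pH 7.0 with 2-100 mM urea. Ammonia read by Berthelot indophenol at 650 nm. Enzyme-inhibitor preincubated 30 min before urea, or diluted 30-fold from a concentrated mix. Ki* from linear regression, triplicates.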"}, "[2]": {"assay": "Inhibition of Bacillus pasteurii CCM 2056 urease by steady state kinetic study", "parameters": "species or system Sporosarcina pasteurii", "outline": "as §1"}, "[3]": {"target": "Urease (Helicobacter pylori, UniProt Q0PXQ5)", "sequence (Q0PXQ5 whole entry)": "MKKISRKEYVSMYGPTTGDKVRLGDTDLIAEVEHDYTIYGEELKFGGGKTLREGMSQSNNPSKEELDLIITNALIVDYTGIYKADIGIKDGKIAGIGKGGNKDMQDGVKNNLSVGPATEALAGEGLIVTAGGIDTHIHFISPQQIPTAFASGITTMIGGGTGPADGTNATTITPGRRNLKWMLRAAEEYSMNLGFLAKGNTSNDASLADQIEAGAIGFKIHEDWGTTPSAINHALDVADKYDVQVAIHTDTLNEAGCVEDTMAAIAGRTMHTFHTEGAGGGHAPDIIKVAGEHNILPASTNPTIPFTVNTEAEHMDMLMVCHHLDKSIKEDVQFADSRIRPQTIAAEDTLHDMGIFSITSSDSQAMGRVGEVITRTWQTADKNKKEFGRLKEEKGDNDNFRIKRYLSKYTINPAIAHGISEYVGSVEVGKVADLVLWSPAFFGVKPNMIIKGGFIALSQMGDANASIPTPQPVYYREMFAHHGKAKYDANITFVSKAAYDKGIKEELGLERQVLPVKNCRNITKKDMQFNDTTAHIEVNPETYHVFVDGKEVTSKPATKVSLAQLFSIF", "assay": "Inhibition of Helicobacter pylori urease"}, "[4]": {"assay": "Inhibition of Klebsiella aerogenes urease"}},
  "data": [
    {"smiles": "CP(=O)(O)CNC(=O)[C@@H](N)CO", "values": [
      {"measurement": "IC50", "setting": "[1]", "result": 342, "unit": "µM"},
      {"measurement": "Ki", "setting": "[1]", "result": 41, "unit": "µM"},
      {"measurement": "IC50", "setting": "[2]", "result": 150, "unit": "µM"},
      {"measurement": "Ki", "setting": "[2]", "result": 37, "unit": "µM"}
    ]},
    {"smiles": "CP(=O)(O)CNC(=O)[C@@H](N)Cc1ccccc1", "values": [
      {"measurement": "IC50", "setting": "[1]", "result": 754, "unit": "µM"},
      {"measurement": "Ki", "setting": "[1]", "result": 176, "unit": "µM"},
      {"measurement": "IC50", "setting": "[2]", "result": 600, "unit": "µM"},
      {"measurement": "Ki", "setting": "[2]", "result": 215, "unit": "µM"}
    ]},
    {"smiles": "CP(O)(=S)CNC(=O)OCc1ccccc1", "note": "(configuration not stated)", "values": [
      {"measurement": "IC50", "setting": "[1]", "result": 158, "unit": "µM"},
      {"measurement": "Ki", "setting": "[1]", "result": 14, "unit": "µM"},
      {"measurement": "IC50", "setting": "[2]", "result": 112, "unit": "µM"},
      {"measurement": "Ki", "setting": "[2]", "result": 17.5, "unit": "µM"}
    ]},
    {"smiles": "CC(C)[C@H](N)C(=O)NCP(C)(=O)O", "values": [
      {"measurement": "IC50", "setting": "[1]", "result": 617, "unit": "µM"},
      {"measurement": "Ki", "setting": "[1]", "result": 208, "unit": "µM"},
      {"measurement": "IC50", "setting": "[2]", "result": 485, "unit": "µM"},
      {"measurement": "Ki", "setting": "[2]", "result": 120, "unit": "µM"}
    ]},
    {"smiles": "CP(=O)(O)CNC(=O)[C@@H](N)COCc1ccccc1", "values": [
      {"measurement": "IC50", "setting": "[1]", "result": 183, "unit": "µM"},
      {"measurement": "Ki", "setting": "[1]", "result": 32.6, "unit": "µM"},
      {"measurement": "IC50", "setting": "[2]", "result": 80, "unit": "µM"},
      {"measurement": "Ki", "setting": "[2]", "result": 25, "unit": "µM"}
    ]},
    {"smiles": "CP(=O)(O)CNC(=O)OCc1ccccc1", "values": [
      {"measurement": "IC50", "setting": "[1]", "result": 319, "unit": "µM"},
      {"measurement": "Ki", "setting": "[1]", "result": 65, "unit": "µM"},
      {"measurement": "IC50", "setting": "[2]", "result": 123, "unit": "µM"},
      {"measurement": "Ki", "setting": "[2]", "result": 43, "unit": "µM"}
    ]},
    {"smiles": "CP(O)(=S)CNC(=O)CNC(=O)OCc1ccccc1", "note": "(configuration not stated)", "values": [
      {"measurement": "IC50", "setting": "[1]", "result": 3.1, "unit": "µM"},
      {"measurement": "Ki", "setting": "[1]", "result": 0.45, "unit": "µM"},
      {"measurement": "IC50", "setting": "[2]", "result": 1.8, "unit": "µM"},
      {"measurement": "Ki", "setting": "[2]", "result": 0.17, "unit": "µM"}
    ]},
    {"smiles": "NCC(=O)NCC(=O)NO", "values": [
      {"measurement": "IC50", "setting": "[3]", "result": 0.79, "unit": "µM"}
    ]},
    {"smiles": "CP(=O)(O)CNC(=O)CN", "values": [
      {"measurement": "IC50", "setting": "[1]", "result": 86, "unit": "µM"},
      {"measurement": "Ki", "setting": "[1]", "result": 30, "unit": "µM"},
      {"measurement": "IC50", "setting": "[2]", "result": 60, "unit": "µM"},
      {"measurement": "Ki", "setting": "[2]", "result": 21, "unit": "µM"}
    ]},
    {"smiles": "CP(=O)(O)CNC(=O)CNC(=O)OCc1ccccc1", "values": [
      {"measurement": "IC50", "setting": "[1]", "result": 640, "unit": "µM"},
      {"measurement": "Ki", "setting": "[1]", "result": 178, "unit": "µM"},
      {"measurement": "IC50", "setting": "[2]", "result": 450, "unit": "µM"},
      {"measurement": "Ki", "setting": "[2]", "result": 135, "unit": "µM"}
    ]},
    {"smiles": "CC(=O)NO", "note": "[ACETOHYDROXAMIC ACID]", "values": [
      {"measurement": "Ki", "setting": "[4]", "result": 2.6, "unit": "µM"}
    ]},
    {"smiles": "CP(=O)(O)CN", "note": "[AMINOMETHYL(METHYL)PHOSPHINIC ACID]", "values": [
      {"measurement": "IC50", "setting": "[1]", "result": 2530, "unit": "µM"},
      {"measurement": "Ki", "setting": "[1]", "result": 425, "unit": "µM"},
      {"measurement": "IC50", "setting": "[2]", "result": 1100, "unit": "µM"},
      {"measurement": "Ki", "setting": "[2]", "result": 340, "unit": "µM"}
    ]},
    {"smiles": "CNCP(C)(=O)O", "note": "[METHYL((METHYLAMINO)METHYL)PHOSPHINIC ACID]", "values": [
      {"measurement": "IC50", "setting": "[1]", "result": 153, "unit": "µM"},
      {"measurement": "Ki", "setting": "[1]", "result": 27, "unit": "µM"},
      {"measurement": "IC50", "setting": "[2]", "result": 60, "unit": "µM"},
      {"measurement": "Ki", "setting": "[2]", "result": 18, "unit": "µM"}
    ]},
    {"smiles": "NP(N)(=O)Oc1ccccc1", "note": "[PHENYL PHOSPHORDIAMIDATE]", "values": [
      {"measurement": "Ki", "setting": "[2]", "result": 0.0006, "unit": "µM"}
    ]}
  ]
}
